GRIN3A LBD mod – binders of NR3A ligand-binding domain, primary screen, biophysical, differential scanning fluorimetry, uHTS. NR3A LBD differential scanning fluorimetry, Tm shift; 0% = protein alone, 100% = glycine-bound protein. Tm shift relative to glycine control, % at 25 µM. actives 2.5% (n = 340,000). AID 1259313, 2017;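 active = melting temperature shift of at least 10% of the positive control shift, at one fixed dose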
iPSC survival up – enhancers of single-cell hiPSC survival, primary screen, ATPlite luminescence. actives 0.044% (n = 360,000). 100% = ROCK inhibitor wells, 0% = DMSO. survival enhancement, % at 20 µM; in the data active = survival enhancement above about 18%;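 note: cells exposed to compounds for 16 hours before the ATP read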
H9c2 protect – cardioprotection against H2O2-induced cell death, primary screen, uHTS, H9c2 cells, ATPLite luminescence | protection from H2O2 cell death, % at 20 µM | actives 0.63% (n = 360,000) | AID 588492, 2011 | H9c2 cardiomyocytes, H2O2 injury protection, 2 h;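 active = compounds giving at least 50% protection of heart cells from peroxide-induced death in the single-dose screen, raw or plate-pattern-corrected value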;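 note: 0% = DMSO wells with peroxide and 100% = DMSO wells without peroxide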
Arrestin-AP2 inh – inhibitors of beta-arrestin/AP2 binding, primary screen, biochemical, GPCR trafficking, flow cytometry; inhibition, % at 10 µM; beta-arrestin 1 C-terminal peptide binding to AP2 beta2-adaptin appendage (human); FITC-arrestin peptide / GST-AP2 beads; AP2 beta2 appendage carries R879A mutation; actives 0.31% (n = 340,000);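 active = inhibition above a set limit, near 3 SD of compounds lacking own fluorescence, cut at about 54% in these data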;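 note: plate controls were DMSO wells for no effect and 5 µM unlabelled arrestin peptide for full effect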
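Material – GST-tagged AP2 beta2-adaptin appendage (R879A) on 4 µm glutathione beads · Probe or stimulus – fluorescein-tagged arrestin peptide at 50 nM final · Timing – 12 min plus 1 h, RT · Detection – bead flow cytometry, FITC channel · Read-out basis – inhibition as reduced fluorescein signal on beads, percent · Medium – PBS plus Tween 20 (0.05%) and BSA (0.1%)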
FAS TE block – FAS thioesterase domain inhibitors, primary screen, biochemical, fluorescence intensity, uHTS | Fatty acid synthase (Homo sapiens), P49327 | recombinant FAS-TE, OMFH fluorogenic substrate, fluorescence endpoint | inhibition, % at 15 µM | actives 0.67% (n = 360,000) | AID 602261, 2012;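 active = compounds whose normalised, plate-corrected inhibition of enzyme fluorescence in the single-dose primary screen is 50% or more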;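 note: 0% = DMSO with enzyme and 100% = substrate without enzyme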
Target sequence (P49327 whole entry, looked up, the tested form may be a part): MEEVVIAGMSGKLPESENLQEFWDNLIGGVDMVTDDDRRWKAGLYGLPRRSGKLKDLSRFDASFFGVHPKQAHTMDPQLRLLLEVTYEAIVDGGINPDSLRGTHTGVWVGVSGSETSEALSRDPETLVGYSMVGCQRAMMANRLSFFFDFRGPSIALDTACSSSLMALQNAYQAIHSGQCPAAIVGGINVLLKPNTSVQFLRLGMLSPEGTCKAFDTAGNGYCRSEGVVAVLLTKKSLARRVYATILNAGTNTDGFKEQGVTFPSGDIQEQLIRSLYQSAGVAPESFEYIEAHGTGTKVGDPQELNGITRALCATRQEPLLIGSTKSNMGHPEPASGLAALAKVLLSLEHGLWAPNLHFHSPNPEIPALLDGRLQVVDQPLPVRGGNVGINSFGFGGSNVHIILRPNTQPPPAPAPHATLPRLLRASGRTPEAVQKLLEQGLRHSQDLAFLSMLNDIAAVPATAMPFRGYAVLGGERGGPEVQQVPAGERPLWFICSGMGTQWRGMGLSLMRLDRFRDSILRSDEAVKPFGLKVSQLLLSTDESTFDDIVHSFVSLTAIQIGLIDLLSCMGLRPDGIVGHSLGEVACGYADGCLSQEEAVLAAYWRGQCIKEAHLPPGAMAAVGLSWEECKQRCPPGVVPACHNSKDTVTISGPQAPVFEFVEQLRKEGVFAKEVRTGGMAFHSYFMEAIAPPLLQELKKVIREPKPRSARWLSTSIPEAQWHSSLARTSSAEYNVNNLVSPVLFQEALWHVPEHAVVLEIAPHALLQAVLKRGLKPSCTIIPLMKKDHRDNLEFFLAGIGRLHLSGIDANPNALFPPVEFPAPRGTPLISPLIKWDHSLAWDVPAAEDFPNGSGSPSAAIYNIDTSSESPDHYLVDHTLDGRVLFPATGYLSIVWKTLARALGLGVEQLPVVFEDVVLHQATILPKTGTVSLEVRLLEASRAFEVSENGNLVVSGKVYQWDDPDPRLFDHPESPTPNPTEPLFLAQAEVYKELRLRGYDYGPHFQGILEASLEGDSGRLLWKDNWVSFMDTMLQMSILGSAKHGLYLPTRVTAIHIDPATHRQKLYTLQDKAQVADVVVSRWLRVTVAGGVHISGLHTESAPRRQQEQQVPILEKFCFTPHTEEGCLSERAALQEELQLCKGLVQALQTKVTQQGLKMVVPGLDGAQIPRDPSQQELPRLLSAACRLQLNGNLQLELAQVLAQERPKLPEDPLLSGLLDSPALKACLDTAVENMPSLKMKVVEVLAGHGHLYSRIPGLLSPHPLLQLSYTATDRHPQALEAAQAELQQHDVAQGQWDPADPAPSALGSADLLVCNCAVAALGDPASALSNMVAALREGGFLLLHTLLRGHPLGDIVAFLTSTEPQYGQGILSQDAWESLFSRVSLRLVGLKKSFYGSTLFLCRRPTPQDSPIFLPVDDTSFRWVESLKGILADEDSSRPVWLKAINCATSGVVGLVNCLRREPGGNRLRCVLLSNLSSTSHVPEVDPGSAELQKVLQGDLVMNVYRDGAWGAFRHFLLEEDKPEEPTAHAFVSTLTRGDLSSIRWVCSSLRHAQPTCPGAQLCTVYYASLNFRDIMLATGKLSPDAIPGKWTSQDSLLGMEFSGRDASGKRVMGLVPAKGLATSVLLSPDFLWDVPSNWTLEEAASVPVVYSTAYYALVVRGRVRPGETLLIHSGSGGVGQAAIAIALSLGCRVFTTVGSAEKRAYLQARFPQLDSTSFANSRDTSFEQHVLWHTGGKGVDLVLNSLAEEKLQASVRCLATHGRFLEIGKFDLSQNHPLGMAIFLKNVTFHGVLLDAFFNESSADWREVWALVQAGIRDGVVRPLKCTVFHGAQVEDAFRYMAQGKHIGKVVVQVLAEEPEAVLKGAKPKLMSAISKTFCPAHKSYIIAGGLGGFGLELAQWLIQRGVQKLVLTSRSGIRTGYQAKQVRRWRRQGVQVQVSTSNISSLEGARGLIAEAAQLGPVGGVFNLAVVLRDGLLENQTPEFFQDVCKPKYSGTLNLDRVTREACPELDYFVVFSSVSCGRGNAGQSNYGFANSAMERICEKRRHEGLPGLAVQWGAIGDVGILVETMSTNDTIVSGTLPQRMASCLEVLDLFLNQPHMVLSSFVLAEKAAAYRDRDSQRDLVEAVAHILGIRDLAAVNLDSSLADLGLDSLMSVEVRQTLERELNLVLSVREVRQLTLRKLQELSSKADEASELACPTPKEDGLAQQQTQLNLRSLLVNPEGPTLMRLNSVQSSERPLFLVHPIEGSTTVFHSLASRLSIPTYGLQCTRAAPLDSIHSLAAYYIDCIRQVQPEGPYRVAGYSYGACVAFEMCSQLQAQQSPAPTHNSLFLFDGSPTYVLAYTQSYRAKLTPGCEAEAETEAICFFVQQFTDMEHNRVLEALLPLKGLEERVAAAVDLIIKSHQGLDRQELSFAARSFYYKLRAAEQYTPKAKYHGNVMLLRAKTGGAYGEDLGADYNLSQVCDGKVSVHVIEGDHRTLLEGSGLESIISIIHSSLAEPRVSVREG
SENP1 inh – human SENP1 catalytic domain inhibitors, primary screen, biochemical, FRET, uHTS | inhibition, % at 10 µM | AID 624204, 2012 | actives 0.21% (n = 360,000) | Sentrin-specific protease 1 (Homo sapiens), Q9P0U3 | recombinant SENP1 catalytic domain, CyPet-SUMO1-YPet FRET cleavage;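 active = inhibition at least 30% at 10 µM, raw YFP signal under a set limit, fluorescence ratio 0.5 to 1.5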;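 note: 0% = enzyme with DMSO and 100% = no enzyme wells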
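Test system: human SENP1 catalytic domain; medium: Tris pH 8 buffer plus EDTA, NaCl, BME, BSA, NP40, catalase; incubation: 50 min reaction at room temperature; technique: FRET, CFP and YFP emission; controls: no-enzyme low control and enzyme-plus-DMSO high control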
Active calls of the source: *. Only some compounds are listed: those with a hit (about 4% of all), similar ones and a draw of the others.

Screening O=C(Nc1ccccc1)C1Cc2c(-c3ccco3)ccnc2O1 (configuration not stated) returned iPSC survival up -1.9, H9c2 protect 8.6, FAS TE block 2.0 and SENP1 inh 1.6.
Screening Nc1nonc1-n1nnc(C(=O)N/N=C/c2cccc(Cl)c2)c1CSc1ccc(Cl)cc1 returned GRIN3A LBD mod 33.2*, iPSC survival up 0.3, H9c2 protect 8.3, Arrestin-AP2 inh -10.1, FAS TE block 9.6 and SENP1 inh 2.5.
For Cc1cc(SCC(=O)N/N=C/c2ccc(O)c(O)c2O)c(C)cc1Br the results were GRIN3A LBD mod 25.4*, iPSC survival up 0.0, H9c2 protect 40.6, Arrestin-AP2 inh 26.8, FAS TE block 15.6 and SENP1 inh 1.6.
`CCCn1cnnc1CNC(=O)[C@H]1O[C@@H](n2ccc(=O)[nH]c2=O)[C@H](O)[C@@H]1O` gave iPSC survival up 2.4, H9c2 protect 1.6, FAS TE block -7.5 and SENP1 inh -1.1.
Cc1ccc(S(=O)(=O)N2CCN(CCc3ccncc3)CC2)cc1 was read as GRIN3A LBD mod 11.2*, iPSC survival up -3.2, H9c2 protect 5.6, Arrestin-AP2 inh 5.0, FAS TE block -2.8 and SENP1 inh -0.8.
CC1(C(=O)NS(=O)(=O)Cc2ccccc2)CCN1C(=O)CCc1ccccc1 (configuration not stated) was read as iPSC survival up 2.8, H9c2 protect 1.3, FAS TE block -8.3 and SENP1 inh 2.6.
Screening O=C(N/N=C/c1c[nH]c2ccccc12)c1cc(-c2ccc(-c3ccccc3)cc2)n[nH]1 returned GRIN3A LBD mod 20.1*, iPSC survival up -5.7, H9c2 protect 2.7, Arrestin-AP2 inh -5.0, FAS TE block 3.3 and SENP1 inh -3.5.
O=C1c2ccccc2-c2onc3c(N4CCN(CCO)CC4)cc(N4CCN(C(=O)c5ccco5)CC4)c1c23 was read as GRIN3A LBD mod -0.8, iPSC survival up 0.0, H9c2 protect 46.8, Arrestin-AP2 inh 24.9, FAS TE block 2.9 and SENP1 inh 32.2*.
For CCCCCCC#Cc1cncc(C(=O)NNC(=O)Nc2cc(Cl)cc(Cl)c2)c1 the results were GRIN3A LBD mod 15.9*, iPSC survival up 1.0, H9c2 protect -8.1, Arrestin-AP2 inh 9.2, FAS TE block 3.8 and SENP1 inh -0.2.
COc1ccc(NC(=O)Nc2ccc(OC)cc2)cc1 was read as GRIN3A LBD mod 13.2*, iPSC survival up -1.1, H9c2 protect 3.9, Arrestin-AP2 inh 0.5, FAS TE block -7.1 and SENP1 inh 1.4.
Screening COc1ccc(C(=O)CC(=O)Nc2ccc([N+](=O)[O-])cc2)cc1 returned GRIN3A LBD mod 24.4*, iPSC survival up 0.3, H9c2 protect -10.1, Arrestin-AP2 inh 9.4, FAS TE block 18.1 and SENP1 inh 1.3.
For O=C(/C=C/c1ccc([N+](=O)[O-])cc1)c1cccnc1 the results were GRIN3A LBD mod 23.5*, iPSC survival up -2.8, H9c2 protect 12.2, Arrestin-AP2 inh 29.1, FAS TE block -5.8 and SENP1 inh 1.2.
Screening O=C([C@H]1O[C@@H](n2ccc(=O)[nH]c2=O)[C@H](O)[C@@H]1O)N(CCC1=CCCCC1)CC1CC1 returned iPSC survival up 1.3, H9c2 protect 2.0, FAS TE block -9.2 and SENP1 inh 3.0.
For O=C(Cn1c(O)c(/C=C2\C=Nc3ccc(Br)cc32)sc1=O)N1CCCC1 the results were GRIN3A LBD mod -7.8, iPSC survival up 1.8, H9c2 protect 12.5, Arrestin-AP2 inh 20.7, FAS TE block -20.8 and SENP1 inh -15.7.
Screening Cc1cccc(NC(=O)c2cc(-c3cc(C)cc(C)c3O)n[nH]2)c1 returned GRIN3A LBD mod 35.7*, iPSC survival up -0.5, H9c2 protect -16.0, Arrestin-AP2 inh -5.3, FAS TE block 10.4 and SENP1 inh -1.9.
For O=S(=O)(N/N=C/c1ccc(Cl)cc1)c1ccc(Cc2ncc(C(F)(F)F)cc2Cl)s1 the results were GRIN3A LBD mod 28.9*, iPSC survival up -0.4, H9c2 protect -1.7, Arrestin-AP2 inh 23.3, FAS TE block 20.1 and SENP1 inh 1.6.
O=C(Cc1n[nH]c(=O)c2ccccc12)OCC(=O)c1ccccc1 was read as GRIN3A LBD mod -0.2, iPSC survival up 0.2, H9c2 protect 61.2*, Arrestin-AP2 inh 12.0, FAS TE block -1.9 and SENP1 inh 1.0.
Screening CN1CCN(C(=O)CN2C(=O)NC(C)(c3ccc4ccccc4c3)C2=O)CC1 (configuration not stated) returned GRIN3A LBD mod 2.8, iPSC survival up -0.4, H9c2 protect 7.4, Arrestin-AP2 inh -13.5, FAS TE block -6.4 and SENP1 inh 0.0.
`Cc1noc(C)c1-c1ccc(C(=O)Nc2ccccc2)c2occc12` gave iPSC survival up -1.8, H9c2 protect -4.4, FAS TE block 8.1 and SENP1 inh -1.8.
Screening CC(C)CNC(=O)C1(C)CCCN1C(=O)c1cccnc1 (configuration not stated) returned iPSC survival up -1.1, H9c2 protect 0.6, FAS TE block -4.1 and SENP1 inh -1.1.
`CC(C)(C)n1nnnc1C(CCc1ccccc1)N1CCN(C/C=C/c2ccccc2)CC1` (configuration not stated) gave iPSC survival up 1.5, H9c2 protect -11.6, FAS TE block 17.9 and SENP1 inh -0.5.
For O=C(N/N=C/c1cccs1)[C@H]1C[C@@H]1c1ccccc1 the results were GRIN3A LBD mod 22.0*, iPSC survival up -0.3, H9c2 protect -4.3, Arrestin-AP2 inh 8.1, FAS TE block -5.6 and SENP1 inh 0.1.
Oc1ccc(-c2cc(-c3ccc(O)cc3)nc(-c3ccccc3)n2)cc1 was read as GRIN3A LBD mod 28.8*, iPSC survival up 0.8, H9c2 protect -11.4, Arrestin-AP2 inh 24.1, FAS TE block 36.0 and SENP1 inh 0.1.
COc1cc(/C=N/NS(=O)(=O)c2ccc3ccccc3c2)ccc1OCCN1CCOCC1 was read as GRIN3A LBD mod 15.0*, iPSC survival up -0.6, H9c2 protect 1.5, Arrestin-AP2 inh 12.2, FAS TE block -6.8 and SENP1 inh 5.0.
Screening CCOC(=O)N(C)c1c(CC)nc2c(OCc3ccccc3OC)cccn12 returned iPSC survival up -1.4, H9c2 protect -0.6, FAS TE block -3.6 and SENP1 inh -6.0.

Source: PubChem
